# Assay outcomes as filed in PubChem BioAssay.
# Rows were chosen to be rich in hits. Some 1.2% of all compounds tested hit in one or more screens of this group.
# HSV replic up = increases HSV replication in cells; HSV replication augmentation in cells, fold increase; maximum fold increase; AID 1956; actives 0.005% (n = 220,000); in the data active means maximum fold increase above about 1.5; inconclusive means no clear call, values can overlap the other calls; tested in PC3 cells
# TbHK1 inh = T. brucei hexokinase 1 inhibition; AID 1430; inhibition, % at 10 µM; recombinant TbHK1, G6PDH-coupled NADH A340; actives 0.11% (n = 220,000);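 active means inhibition of 50% or more in the single-dose primary screen; inactive means inhibition below 50%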
# PERK inhibitor = blocks human PERK kinase | Q9NZJ5 | CHO PERK-DD fusion, SEAP luminescence translation reporter | inhibition, % at 5.6 µM | actives 0.17% (n = 220,000) | AID 1416;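 active means inhibition above the mean inhibition of all tested compounds plus 3 SD, set separately per screening campaign, cut at about 2.9% in these data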;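 further: PERK kinase domain activated by AP20187 dimerizer at 100 nM; 0% = DMSO with dimerizer and 100% = rapamycin at 8.4 µM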
# HKDC1 inh = blocks human hexokinase HKDC1 activity | recombinant HKDC1, G6PDH/diaphorase resazurin coupled fluorescence | actives 0.16% (n = 340,000) | inhibition, % at 20 µM | Q2TB90;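 active means inhibition above about 35% when tested at 20 µM, limit read from the data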;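 further: plate controls were DMSO wells with enzyme for no effect and DMSO wells lacking enzyme for full effect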
#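 Incubation: 90 min at room temperature in dark / Material: recombinant HKDC1 (HK5) hexokinase enzyme, produced in-house / Quantity: enzyme 5 µg/mL final / Compound: one dose of 20 µM, 1% DMSO / Reagent: glucose and ATP substrates / Buffer or medium: Tris pH 8.0 buffer with MgCl2, Tween-20, BSA, BME / Technique: resorufin fluorescence at 613 nm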
# Autophagy HCS = alters autophagy in cells; MEF GFP-LC3 puncta imaging; test concentration mostly 10 µM; calls only at 10 µM (by protocol); actives 0.98% (n = 190,000); AID 463193;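 active means percentage of spot-positive cells more than 3 SD above its plate mean, without a fluorescence outlier flag or 80% toxicity; inconclusive means no clear call, values can overlap the other calls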;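 further: spot-positive cell cutoff set from DMSO-treated cells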
# Dynein transport = dynein cargo transport inhibition; 3617.4 mouse cells, GR-EGFP nuclear translocation imaging; test concentration mostly 20 µM; stimulated with dexamethasone, 1 µM; stronger effect = lower value; z-score, hits read low; actives 0.47% (n = 220,000); AID 1381;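 active means plate z-score of nuclear minus cytoplasmic receptor signal below a set negative limit, without overly bright fluorescence or cell loss, cut at about -3.5 in these data, passing the limit was not always enough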;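 further: z-score of nuclear minus cytoplasmic ring GR-EGFP intensity difference per well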
#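 Buffer or medium: tet-free, stripped-serum medium; Also added: dexamethasone, 1.0 µM final; Technique: high-content fluorescence imaging after fixation; Times: 48 h induction, 1 h compound, 30 min dex at 37 °C; Read-out: per-cell GR-EGFP intensity, nucleus versus surrounding cytoplasmic ring, well-averaged.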
# Dynein inh conf = dynein cargo transport inhibition, confirmation | shares compounds with Dynein transport | 3617.4 GR-EGFP nuclear translocation imaging, dexamethasone-induced | calls only at 20 µM | actives 69% (n = 1,000);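 active means inhibition of receptor movement into the nucleus at or above a set limit in both runs, with normal cell brightness and cell count; inconclusive means limit reached in only one run, brightness and count normal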;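 further: dexamethasone at 1 µM final in well for 30 min; nuclear minus cytoplasmic GR-EGFP mean intensity difference in channel 2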
# G6PDH ctr = counter-screen for TbHK1 inhibitors: Leuconostoc G6PDH inhibition. shares compounds with TbHK1 inh. purified G6PDH, NADH absorbance, 1 h. inhibition, % at 10 µM. actives 7% (n = 210). AID 2516;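 active means at least 50% inhibition in the glucose-6-phosphate dehydrogenase coupled counterscreen; inconclusive means no clear call, values can overlap the other calls; inactive means inhibition below 50%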
# TbHK1 rescreen = T. brucei hexokinase 1 inhibition, rescreen; shares compounds with TbHK1 inh; recombinant TbHK1, G6PDH-coupled NADH A340 absorbance; inhibition, % at 10 µM; actives 10% (n = 210); AID 2560;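 active means inhibition of at least 50% in both of the two screening runs; inconclusive means at least 50% in one run, below 50% in the other; inactive means inhibition below 50% in both runs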;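 further: 0% and 100% set by the maximum and minimum signal control wells on each plate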
# HKDC1 act conf2 = HKDC1 (human) activation, single-dose confirmed; shares compounds with HKDC1 inh; recombinant HKDC1, G6PDH/diaphorase resazurin fluorescence; stronger effect = lower value; inhibition, % at 20 µM; actives 14% (n = 740);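 active means inhibition at or below a set negative limit, negative inhibition meaning the enzyme was activated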
# * = called active by the depositor; i = inactive; ? = inconclusive; / = no result given; + = active, no number.
SMILES,HSV replic up,TbHK1 inh,PERK inhibitor,HKDC1 inh,Autophagy HCS,Dynein transport,Dynein inh conf,others
Cc1c(C#N)c(NC(=O)CCl)n(Cc2cccs2)c1C,i,0,0,10,i,-5.2*,+,
C=CCNCCCOc1ccc(Cl)cc1C(C)(C)C,i,10,-1,-7,i,-6.7*,i,
CC(=O)Nc1ccc(S(=O)(=O)NCCC(=O)OC(C)C(=O)NC2(C#N)CCCCC2)cc1 (configuration not stated),/,/,/,-4,/,/,/,
CC(C)(C)c1ccc(C(=O)NCCC(=O)Nc2ccc3c(c2)OCCO3)cc1,/,/,/,30,/,/,/,
CCN(CC)c1ccc(NC(=O)c2ccccc2Br)cc1S(=O)(=O)Nc1ccccc1OC,i,8,-1,-43,i,0.34,/,HKDC1 act conf2=-28
O=C(O)CC1CCC(=C(Cl)Cl)C1 (configuration not stated),i,2,1,-4,i,-4.8*,i,
O=C(CN1C(=O)COc2ccc(S(=O)(=O)N3CCOCC3)cc21)NCc1ccco1,i,1,2,11,/,-0.98,/,
COc1ccc2c(C)nc(Nc3nc(-c4ccccc4)cc(=O)[nH]3)nc2c1,i,-21,-2,7,/,-0.2,/,
COc1cc(Cl)ccc1OCc1cc(C(=O)N(C)CC2CCCCO2)no1 (configuration not stated),/,/,/,-2,/,/,/,
CCOC(=O)C1=C(CSc2nc(-c3ccncc3)ccc2C#N)OC(N)=C(C#N)C1c1ccc(OC)cc1 (configuration not stated),i,-33,-2,11,i,-5.8,i,
O=c1c2ccccc2sn1-c1ccccc1,i,81*,0,-3,i,-5.2*,+,G6PDH ctr=-16;TbHK1 rescreen=84*
COc1ccc(NC(C)=O)cc1S(=O)(=O)N1CCN(Cc2cccs2)CC1,/,/,/,-1,/,/,/,
CCCN1C(=O)/C(=C\c2ccncc2)SC1=Nc1ccccc1,i,-21,0,3,i,-4.4*,i,
CCC(SCC(=O)OC)C(=O)Nc1nnc(C(C)C)s1 (configuration not stated),i,1,1,-6,i,-0.62,/,
CC(=O)n1cc(N(C(=O)CCl)c2ccc(C)cc2)c2ccccc21,i,-4,-2,41*,/,-6*,+,HKDC1 act conf2=15
CCCCCCN(C(=O)CCl)c1ccccc1,i,-4,2,9,/,-4.7*,+,
O=C1/C(=C/c2ccccc2[N+](=O)[O-])COc2ccccc21,i,-4,1,20,i,-5.7*,+,
Cc1ccc(N(C(=O)CNC(=O)c2ccco2)C(C(=O)NC2CCCC2)c2cccnc2)cc1F (configuration not stated),/,/,/,-7,/,/,/,
O=C(NC1CCCCC1)c1cc(S(=O)(=O)N2CCOCC2)ccc1Cl,/,/,/,5,/,/,/,
COc1ccc(CCNC(=O)C(=O)NCC2OCCN2S(=O)(=O)c2ccc(Br)cc2)cc1OC (configuration not stated),i,-6,0,-9,i,-0.42,/,
O=C(/C=C/c1ccc(F)cc1)NC(=S)NNC(=O)c1cnccn1,i,-14,-1,-31,/,0.19,/,
COc1ccccc1N1C(=O)CC(Sc2n[nH]c(-c3cccc(C)c3)n2)C1=O (configuration not stated),i,-1,1,12,i,-3.6*,+,
CCOc1cc(/C=C2\C(=O)N(CCc3ccc(OC)c(OC)c3)C(C)=C2C(=O)OC)ccc1O,i,-25,0,12,i,-4*,i,
COc1ccc(OC)c(/C=C/C(=O)N2C(=O)c3cccc(N)c3C2=O)c1,i,-10,0,1,i,0.21,/,
COc1cccc(C(=O)NCC(c2ccco2)N2CCc3ccccc3C2)c1 (configuration not stated),/,/,/,35,/,/,/,HKDC1 act conf2=0
SMILES,HSV replic up,TbHK1 inh,PERK inhibitor,HKDC1 inh,Autophagy HCS,Dynein transport,Dynein inh conf,others
CCOC(=O)C(=O)Nc1ccc(OCc2ccccc2)cc1,i,0,1,3,i,-0.71,/,
COC(=O)[C@]1(C)N[C@H](CN(C)C(=O)C2CCCCC2)[C@@H]2C(=O)N(Cc3ccccc3)C(=O)[C@@H]21,/,/,/,-6,/,/,/,
Cc1[nH]c2ccccc2c1CCO,i,4,1,9,i,1.4,/,
CCN(C(=O)COC(=O)c1cc(Cl)ccc1OC)c1c(N)n(Cc2ccccc2)c(=O)[nH]c1=O,/,/,/,-5,/,/,/,
COC(=O)N/N=C/c1c(C)c(C(=O)c2ccc(F)cc2)n2ccccc12,i,-7,1,-3,i,0.19,/,
CN(C(=O)COC(=O)c1nc(Cl)c(Cl)c(Cl)c1Cl)C1CCS(=O)(=O)C1 (configuration not stated),i,-2,0,-2,i,-4.6*,+,
S=C(NCc1ccccc1)Nc1ccncc1,/,/,/,-1,/,/,/,
Cc1c(N=C2C=CC(=O)c3ccccc32)c(=O)n(-c2ccccc2)n1C,i,-1,0,42*,i,-4.7*,+,HKDC1 act conf2=35
CNCc1ccccc1Sc1cc(O)ccc1O,i,-1,0,64*,i,-4*,+,HKDC1 act conf2=65
CCCN(CC(=O)Nc1ccccc1C)C(=O)CSc1ccccc1C,/,/,/,-5,/,/,/,
Clc1ccc(N=c2ssnc2Cl)nc1,i,9,0,-194,i,-3.5*,i,HKDC1 act conf2=-80*
C=C(CC)C(=O)c1ccc(OCC(=O)O)c(Cl)c1Cl,i,2,1,6,i,-3.7*,+,
O=C(O)C1Nc2c(C(=O)N3CCOCC3)cccc2C2C=CCC12 (configuration not stated),i,-1,2,11,i,-0.32,/,
CCOC(=O)C1CCN(C(=O)Nc2ccc3nc(-c4ccco4)c(-c4ccco4)nc3c2)CC1,i,0,1,43*,i,-4.5*,i,HKDC1 act conf2=0
CC1=NOC(=O)/C1=C\c1ccc(-c2ccc(Br)cc2)o1,i,16,1,42*,i,-4.1*,?,HKDC1 act conf2=12
Cc1[nH]n(-c2ncc(-c3ccc(Cl)cc3)s2)c(=O)c1C(c1ccc(Cl)cc1)C(C#N)C#N (configuration not stated),i,29,1,20,i,-3.6*,+,
N#CC(C#N)=Cc1cc2ccccc2nc1N1CCCCC1,i,-3,0,38*,i,-4.4*,?,HKDC1 act conf2=17
Cc1ccccc1-n1sc2cc(F)ccc2c1=O,i,55*,1,4,i,-4.8*,+,G6PDH ctr=-2;TbHK1 rescreen=79*
Cc1ccc(CNC(=O)/C=C/c2c(Cl)cccc2Cl)cc1,i,15,1,14,i,-0.3,/,
O=Cc1[nH]c2ccccc2c1N(C(=O)CCl)c1ccccc1,i,-21,0,35*,/,-7.6,+,HKDC1 act conf2=34
